DENV2 CPE: DENV2-induced cell death inhibition; DENV2-infected cells, cytopathic effect rescue, plate reader; CPE inhibition, % at 9.99 µM; 350,000 tested, 1.7% active; AID 651640; in the data active = CPE inhibition above about 20%, passing the limit was not always enough; inconclusive = no clear call, values can overlap the other calls; tested in BHK-21 cells
PGC1a acetyl inh: lowers PGC1a acetylation signal in U2OS cells; 350,000 tested, 0.17% active; AlphaScreen anti-acetyl-lysine; with virally co-expressed GCN5 acetyltransferase; AID 651687; inhibition, % at 15.6 µM;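 active = every replicate shows inhibition of at least 40%; inconclusive = mean inhibition at least 40% but some replicate below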
S100A4 inh HTS: inhibitors of human S100A4 binding to myosin IIA peptide | P26447 | S100A4/TAMRA-MyoIIA peptide fluorescence polarization | inhibition, % at 10.7 µM | 360,000 tested, 0.14% active | AID 652163;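 active = mean inhibition of at least 70% across replicates, with every replicate also reaching that level; inconclusive = mean inhibition reaches 70% but some replicates fall short; inactive = mean inhibition below 70%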
Target sequence (P26447 whole entry, looked up): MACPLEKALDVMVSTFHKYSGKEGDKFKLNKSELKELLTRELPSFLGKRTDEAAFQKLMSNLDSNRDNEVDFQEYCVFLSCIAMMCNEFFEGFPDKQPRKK
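incubation = readout 5 min after mixing, signal stable up to 60 min | system = S100A4 monomer protein | buffer or medium = HEPES pH 7.2 with CaCl2, KCl, NaCl, DTT, Triton | benchmarks = neutral control DMSO, positive control TFP | also added = fluorescent myosin IIA peptide, 5 nM | compound dosing = one concentration per compound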
Statin myotox sup: suppression of simvastatin myotoxicity | 330,000 tested, 0.78% active | rescue of ATP level, % at 7.49 µM | AID 602340 | C2C12 myotubes + simvastatin, ATP luminescence, 48 h; scaled: DMSO 0, geranylgeraniol control 100;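 active = mean ATP rescue above about 67%, or every replicate alone reaching that limit, limit read from the data, passing the limit was not always enough; inconclusive = no clear call, values can overlap the other calls; inactive = mean under the limit and some replicate under it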;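 note: myotubes were challenged with 10 µM simvastatin during compound exposure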
SIRT5 block: inhibitors of human sirtuin-5 desuccinylase; Q9NXA8; Purified SirT5, succinyl-peptide AMC, trypsin-coupled fluorescence; inhibition, % at 15 µM; 330,000 tested, 1.1% active; in the data active = inhibition above about 15%; inconclusive = no clear call, values can overlap the other calls
Target sequence (Q9NXA8 whole entry, looked up): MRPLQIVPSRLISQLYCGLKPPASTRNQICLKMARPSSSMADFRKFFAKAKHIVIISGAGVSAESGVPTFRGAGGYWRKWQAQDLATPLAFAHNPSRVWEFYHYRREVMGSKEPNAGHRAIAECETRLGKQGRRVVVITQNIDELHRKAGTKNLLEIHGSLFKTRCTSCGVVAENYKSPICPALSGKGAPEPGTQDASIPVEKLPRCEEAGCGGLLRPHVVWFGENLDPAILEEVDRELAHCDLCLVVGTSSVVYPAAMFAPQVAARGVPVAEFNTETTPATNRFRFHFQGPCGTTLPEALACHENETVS
Of the large screens only hits and unclear results are named; the others gave an inactive call; ! = a repeat was not active. Sampled rows, rich in hits. Any-hit rate of the full collection: about 2.9%.

COc1ccc(C=C2SC(=S)N(CCCC(=O)Nc3ccc(C(=O)O)c(O)c3)C2=O)cc1OC	SIRT5 block 53
COCC(=O)N1[C@H](CO)[C@@H](c2ccccc2)[C@H]1CNC(=O)c1ccccn1	none
CC(C)C#Cc1cnc2c(c1)C(=O)N([C@@H](C)CO)C[C@@H](C)[C@@H](CN(C)C(=O)Cc1ccccn1)O2	none
COCCN(C[C@H]1N[C@H](CO)[C@@H]1c1ccc(-c2ccc(F)cc2)cc1)C(C)=O	DENV2 CPE 35
O=C(O)C1Nc2c(O)cccc2C2C=CCC12 (centres undefined)	SIRT5 block 17 (no result: PGC1a acetyl inh, Statin myotox sup)
Cc1c(C)c2cc(Cl)c(OCC(=O)NCCCN3CCCC3=O)cc2oc1=O	DENV2 CPE 43.7 (no result: SIRT5 block)
COC(=O)[C@@]1(Cc2ccc(F)cc2)[C@H]2c3cc(C(=O)N4CCCC4)n(Cc4ccccc4)c3C[C@H]2CN1C(=O)c1ccccc1	none (no result: PGC1a acetyl inh, Statin myotox sup)
COc1ccc(S(=O)(=O)N(C)C[C@@H]2OCCCC[C@H](C)Oc3ccc(NC(=O)Nc4ccc(F)cc4)cc3C(=O)N([C@@H](C)CO)C[C@H]2C)cc1	none
C[C@H](CO)N1C[C@H](C)[C@@H](CN(C)Cc2ccc(-c3ccccc3)cc2)Oc2ccc(NS(=O)(=O)c3ccc(F)cc3)cc2C1=O	none
COc1ccc(NC(=O)N(C)C[C@H]2Oc3ccc(NS(=O)(=O)c4ccccc4)cc3CC(=O)N([C@H](C)CO)C[C@H]2C)cc1	none
CCC(=O)Nc1ccc2c(c1)C(=O)N(C)C[C@H](OC)[C@@H](C)CN(CC1CCCCC1)[C@H](C)CO2	SIRT5 block 18
C[C@@H]1CN([C@H](C)CO)C(=O)c2cc(-c3ccccc3)cnc2O[C@@H]1CN(C)C(=O)c1ccccc1F	DENV2 CPE 105
CCCCCN(C(=O)CCc1cn(CCCCC)c2ccccc12)c1ccc(Oc2cccnc2)cc1	DENV2 CPE 91.1 (no result: PGC1a acetyl inh, Statin myotox sup, SIRT5 block)
Cc1ccc(S(=O)(=O)N(C)C[C@@H]2OCCCC[C@@H](C)Oc3ccc(NC(=O)Nc4ccc(C(F)(F)F)cc4)cc3C(=O)N([C@@H](C)CO)C[C@H]2C)cc1	DENV2 CPE 53.1 (no result: Statin myotox sup)
Cc1ccc(S(=O)(=O)N(C)C[C@@H]2Oc3ccc(NS(=O)(=O)c4ccc(F)cc4)cc3CC(=O)N([C@H](C)CO)C[C@H]2C)cc1	none
Cc1ccc(/C=C/C(=O)N2CCN(c3cccc(C(F)(F)F)c3)CC2)cc1	SIRT5 block 30 (no result: PGC1a acetyl inh, Statin myotox sup)
CC(C)CC#Cc1ccc2c(c1)O[C@H](CN(C)C(=O)C1CCOCC1)[C@H](C)CN([C@@H](C)CO)S2(=O)=O	none
COCC(=O)Nc1ccc2c(c1)C(=O)N(C)C[C@H](OC)[C@@H](C)CN(C(C)=O)[C@@H](C)CO2	none
C[C@@H]1CN([C@@H](C)CO)C(=O)c2cccc(NC(=O)c3ccc(-c4nccs4)cc3)c2O[C@H]1CN(C)C	DENV2 CPE 73.0
C/C=C/c1ccc([C@@H]2[C@H](CO)N(CC3CC3)C23CN(S(=O)(=O)CC)C3)cc1	SIRT5 block 22.6 (no result: PGC1a acetyl inh, Statin myotox sup)
Nn1c(SCC(=O)N2CCCC2)nnc1C1CCCCC1	none (no result: SIRT5 block)
O=C(O)CN1C(=O)/C(=C\c2cccc(OCc3ccc(Cl)cc3Cl)c2)SC1=S	SIRT5 block 15
CCCCOc1ccc(/C=C/C(=O)OCC(=O)N2CC(=O)Nc3ccccc32)cc1OCC	SIRT5 block 17 (no result: PGC1a acetyl inh, Statin myotox sup)
CC1CCOC(c2coc3ccccc3c2=O)O1 (centres undefined)	DENV2 CPE 33 (no result: Statin myotox sup)
CCN(CC)S(=O)(=O)c1cccc(C(=O)NCC2(N3CCOCC3)CCCCC2)c1	DENV2 CPE 95
C[C@@H]1CN([C@@H](C)CO)S(=O)(=O)c2ccc(-c3cccc(C(=O)N(C)C)c3)cc2O[C@H]1CN(C)Cc1ccc2c(c1)OCO2	SIRT5 block 19.4
CO[C@H]1CN(C)C(=O)c2cc(NC(=O)c3ccc(F)cc3)ccc2OC[C@@H](C)N(C(=O)CC2CC2)C[C@H]1C	none (no result: DENV2 CPE, S100A4 inh HTS, SIRT5 block)
C/C(C=O)=C/c1ccccc1	DENV2 CPE 90.6 (no result: SIRT5 block)
COc1ccc(/C=N/NC(=O)c2nc(-c3ccccc3)n(-c3ccccc3)n2)cc1OC	DENV2 CPE 38 (no result: Statin myotox sup, SIRT5 block)
O=C(Nc1ccc2c(c1)[C@H]1C[C@H](CC(=O)N3CCc4ccccc4C3)O[C@H](CO)[C@H]1O2)Nc1ccccc1F	SIRT5 block 15
COc1ccccc1C(=O)Nc1ccc2c(c1)CN(Cc1cnc(C)s1)CC2	DENV2 CPE 33 (no result: Statin myotox sup)
COC(=O)CN1C(=O)[C@H]2[C@@H](/C=C/c3ccccc3)N3C(=O)CN(Cc4ccccc4)C(=O)[C@@]3(C)[C@H]2C1=O	DENV2 CPE 50 (no result: SIRT5 block)
COc1cc(-c2ccccc2)nc2ccccc12	Statin myotox sup 95.3 (no result: DENV2 CPE, S100A4 inh HTS, SIRT5 block)
Cc1c([N+](=O)[O-])cc(C(=O)NCc2ccc(F)cc2)cc1[N+](=O)[O-]	SIRT5 block 111 (no result: Statin myotox sup)
O=C(C[C@@H]1C=C[C@H](NS(=O)(=O)c2ccc(F)cc2)[C@H](CO)O1)NC1CCC1	none
CC(=O)N(C)C[C@@H]1[C@@H](c2ccccc2)[C@H](CO)N1C(=O)C1CC1	none
Cc1ccc(S(=O)(=O)N(C)C[C@@H]2Oc3ccc(NC(=O)Nc4ccc5c(c4)OCO5)cc3CC(=O)N([C@@H](C)CO)C[C@@H]2C)cc1	none
C[C@H]1CN([C@@H](C)CO)C(=O)c2cccc(NC(=O)Nc3ccc(F)cc3)c2O[C@@H]1CN(C)Cc1ccccc1	none
CC(C)C[C@@H]1NC(=O)[C@H]2C[C@@H](C(=O)NCCCCCNC(=O)CS)[C@@H](c3cccc(OCCO)c3)N2C1=O	DENV2 CPE 21.1 (no result: Statin myotox sup)
O=C(C[C@@H]1CC[C@@H]2[C@H](COC[C@H](O)CN2S(=O)(=O)c2ccc(Cl)cc2)O1)NCCN1CCCC1	none
CCC(=O)N1C[C@@H]2[C@H](c3ccccc31)[C@H](CO)N2C(=O)CC1CC1	none
COC(=O)c1scc(C)c1NC(=O)c1ccc(Cl)cc1	none (no result: DENV2 CPE, PGC1a acetyl inh, S100A4 inh HTS, SIRT5 block)
C[C@@H]1CCCCO[C@@H](CN(C)C(=O)Cc2ccccc2)[C@H](C)CN([C@H](C)CO)C(=O)c2cc(NS(=O)(=O)c3ccc(Cl)cc3)ccc2O1	DENV2 CPE 85 (no result: Statin myotox sup)
O=C(Nc1ccc(C(F)(F)F)cc1)N[C@@H]1CC[C@@H](CC(=O)N2CCCCC2)O[C@H]1CO	none
O=c1[nH]c(CN2CCCCC2)nc2c1C1(CCCCC1)Cc1ccccc1-2	Statin myotox sup 91 (no result: DENV2 CPE, S100A4 inh HTS, SIRT5 block)
CC(C)NC(=O)N(C)C[C@H]1Oc2ccc(NC(=O)C3CC3)cc2CC(=O)N([C@H](C)CO)C[C@@H]1C	none
COc1cc(/C=C/C(=O)O)cc(S(=O)(=O)Nc2cc(S(=O)(=O)N3CCCCC3)ccc2Cl)c1OC	none (no result: SIRT5 block)
C[C@H](CO)N1C[C@H](C)[C@H](CN(C)C(=O)c2ccccc2)OCCCC[C@H](C)Oc2ccc(NS(=O)(=O)c3ccc(F)cc3)cc2C1=O	none (no result: Statin myotox sup)

High-throughput results as filed in PubChem BioAssay.
